This is one part of a sample in which hits are shown more often than they occur.
TLR9-MyD88 block – inhibitors of human TLR9-MyD88 binding; inhibition, % at 4.98 µM; 0.21% of 340,000 active; Q9NR96+Q99836; AID 504734; CHO BLA complementation TLR9-MyD88, CCF4 FRET ratio;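 active = inhibition above the mean over all tested compounds plus 3 SD, cut at about 21% in these data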;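 also: 0% = DMSO only wells and 100% = clavulanate BLA inhibitor control wells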
UPR XBP1 act – adaptive UPR (XBP1) activation; CHO-XBP1 luciferase reporter, IRE1-XBP1 UPR activation, luminescence; percent of tunicamycin response, DMSO as zero; activation, % at 20 µM; 0.33% of 330,000 active;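 active = versus positive control, 20 µM dose yields 30% or more activation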;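 also: 100% = tunicamycin at 10 µg/mL and 0% = DMSO only wells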
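assay system = CHO-XBP1 luciferase reporter cells | amount = 1000 cells/well | buffer or medium = F12 plus 10% FBS | compound dosing = single point, 20 µM final compound, 1% DMSO | incubation = 16-18 h cell attachment at 37 °C, then 6 h compound exposure | detection = Steady-Glo luminescence read | controls = tunicamycin 10 µg/mL and vehicle-only wells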
NOD2-RIPK2 inh – blocks binding of human NOD2 to RIPK2; O43353; CHO BLA complementation NOD2-RIPK2, CCF4 ratio; inhibition, % at 4.98 µM; 0.38% of 360,000 active; in the data active = inhibition above about 21%;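 also: 0% = vehicle only and 100% = reference blocker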
Target sequence (O43353 whole entry, looked up): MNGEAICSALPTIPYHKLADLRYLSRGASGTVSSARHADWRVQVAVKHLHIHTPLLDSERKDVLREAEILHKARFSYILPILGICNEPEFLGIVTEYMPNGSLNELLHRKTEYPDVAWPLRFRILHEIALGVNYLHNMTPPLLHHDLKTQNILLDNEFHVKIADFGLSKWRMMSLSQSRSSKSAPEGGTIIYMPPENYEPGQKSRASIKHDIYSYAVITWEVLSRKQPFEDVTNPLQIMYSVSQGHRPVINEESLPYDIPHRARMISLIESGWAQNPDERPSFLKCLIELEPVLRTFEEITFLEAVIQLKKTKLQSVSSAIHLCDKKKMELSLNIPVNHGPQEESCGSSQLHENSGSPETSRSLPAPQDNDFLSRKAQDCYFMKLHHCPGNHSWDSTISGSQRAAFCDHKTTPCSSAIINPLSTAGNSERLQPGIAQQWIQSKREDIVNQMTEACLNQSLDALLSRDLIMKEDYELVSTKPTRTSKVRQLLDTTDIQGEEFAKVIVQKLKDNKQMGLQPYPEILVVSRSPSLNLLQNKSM
CHOP inh – CHOP inhibition in unfolded protein response. inhibition, % at 10 µM. CHO-K1 CHOP-promoter luciferase, tunicamycin-induced, 15-18 h. 3.8% of 220,000 active;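 active = compounds that reduced the stress-induced luciferase reporter signal by more than about 70% of percent inhibition, limit read from the data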;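 also: 0% = tunicamycin plus vehicle and 100% = wells without tunicamycin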
UPR CHOP act – apoptotic UPR (CHOP) activation. 0.34% of 330,000 active. activation, % at 10 µM. AID 449763. CHO-CHOP luciferase reporter, luminescence; percent of tunicamycin response over DMSO baseline;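 active = at 10 µM dose, activation of 40% or more, normalized to positive control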;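 also: 100% = tunicamycin at 10 µg/mL and 0% = DMSO alone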
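Material: CHO-CHOP cells, stable luciferase reporter of PERK-eIF2a-CHOP signalling; quantity: 500 reporter cells seeded per well; buffer or medium: F12 medium containing 10% fetal bovine serum; compound: one dose, 10 µM in 0.5% DMSO; incubation: 6 h compound treatment, 37 °C; measured by: Steady-Glo luciferase luminescence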
TLR4-MyD88 BLA – TLR4-MyD88 interaction inhibition in cells | HeLa CL3-4 TLR4/MyD88 BLA complementation, FRET ratio | AID 861 | inhibition, % at 8.4 µM | O00206+Q99836 | 0.18% of 200,000 active; in the data active = inhibition above about 25%;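 also: 0% = vehicle and 100% = reference inhibitor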
TLR4 MyD88 cnf – confirmation of human TLR4-MyD88 binding inhibitors; 50% of 350 active; HeLa CL3-4 BLA complementation, CCF4 FRET ratio; shares compounds with TLR4-MyD88 BLA; inhibition, % at 8.4 µM; AID 941;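 active = mean inhibition across three repeat runs above about 25% carried over from the earlier screen, limit read from the data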;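 also: plate controls were DMSO only for no effect and clavulanic acid blocking BLA at full dose for full effect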
BLA inh HeLa – counter-screen for TLR4-MyD88 inhibitors: beta-lactamase reporter inhibitors; 63% of 350 active; shares compounds with TLR4-MyD88 BLA; HeLa BLA reporter, CCF4 FRET ratio; inhibition, % at 8.4 µM; AID 1237;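 active = mean inhibition over three repeats above about 26% taken from the earlier screen, limit read from the data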;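 also: HeLa cells stably expressing beta-lactamase reporter as counterscreen for TLR4-MyD88 inhibitors; 0% = DMSO and 100% = clavulanic acid full inhibition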
CHOP confirm – confirmation of CHOP induction inhibitors; CHO-CHOP promoter luciferase reporter, tunicamycin-induced, luminescence; inhibition, % at 10 µM; shares compounds with CHOP inh; AID 504437; 45% of 2,100 active;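 active = mean of three repeat readings of reporter signal inhibition above a set limit, cut at about 70% in these data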;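 also: 0% = tunicamycin plus vehicle and 100% = wells lacking tunicamycin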
CHOP UPR conf – apoptotic UPR (CHOP) activation, confirmed | shares compounds with UPR CHOP act | activation, % at 10 µM | 64% of 1,000 active | CHO-CHOP cells, CHOP-luciferase reporter luminescence; percent of tunicamycin response, DMSO as zero; in the data active = activation above about 33%;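 also: 0% = DMSO wells and 100% = tunicamycin 10 µg/mL wells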
TLR9-MyD88 conf – confirmation of human TLR9-MyD88 binding inhibitors; shares compounds with TLR9-MyD88 block; CHO TLR9/MyD88 BLA complementation, CCF4 FRET ratio; inhibition, % at 4.98 µM; 51% of 680 active; AID 540250;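 active = mean inhibition across three repeats above about 21% taken from the earlier screen, limit read from the data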;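 also: blue over green emission ratio reports constitutive TLR9 MyD88 association via BLA complementation; 0% = DMSO vehicle wells and 100% = clavulanate BLA inhibitor wells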
BLA nonselective – beta-lactamase reporter inhibition, counter-screen artifact; shares compounds with TLR9-MyD88 block; CHO-BLA cells, CCF4 FRET ratio, BLA reporter; inhibition, % at 4.98 µM; 7% of 680 active;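 active = mean inhibition above a 50% cutoff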;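 also: counterscreen of TLR9-MyD88 hits on CMV-driven BLA in CHO-K1 cells; 0% = DMSO alone and 100% = clavulanate blocking BLA; higher means less blue over green ratio so more BLA blockade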
TLR9 CHO cytotox – CHO cell toxicity counter-screen for TLR9-MyD88 inhibitors; inhibition, % at 4.98 µM; 39% of 680 active; TLR9-MyD88 CHO cells cytotoxicity, luminescence; shares compounds with TLR9-MyD88 block; in the data active = inhibition above about 11%
* hit, by the source's call; / = no result given.

SMILES	TLR9-MyD88 block	UPR XBP1 act	NOD2-RIPK2 inh	CHOP inh	UPR CHOP act	TLR4-MyD88 BLA	TLR4 MyD88 cnf	BLA inh HeLa	CHOP confirm	TLR9-MyD88 conf	BLA nonselective	TLR9 CHO cytotox	others
COc1ccc(C2CC(c3ccc(F)cc3)=NN2c2ccccc2)cc1OC (configuration not stated)	-0.5	-0.2	-4.7	/	4.0	/	/	/	/	/	/	/
O=C(C1=NN(c2ccccc2)C2C(=O)N(c3cccc(Cl)c3)C(=O)C12)c1ccccc1 (configuration not stated)	28.4*	/	34.6*	40.4	/	45.5*	27.3*	45.3*	/	25.3*	27.6	2.9
Cn1c(SCC(=O)c2ccc(O)cc2O)nnc1-c1ccccc1	-6.0	1.9	-3.4	/	-0.4	/	/	/	/	/	/	/
COc1cccc(/C=C2\C(=O)N(c3cccc(C)c3)C(=O)c3ccccc32)c1	24.3*	0.1	-12.4	-20.6	0.9	28.7*	41.0*	37.7*	/	46.1*	47.0	3.9
O=C1c2cccc3c([N+](=O)[O-])ccc(c23)C(=O)N1c1nccs1	79.1*	-5.6	88.7*	110.0*	-9.0	92.9*	91.9*	113.9*	37.8	/	/	/
Cc1noc(C)c1S(=O)(=O)Nc1ccc2c(c1)C(=O)N([C@@H](C)CO)C[C@H](C)[C@@H](CN(C)Cc1ccc(C(F)(F)F)cc1)OCCCC[C@H](C)O2	-17.1	/	-0.6	/	/	/	/	/	/	/	/	/
O=C(CN(C(=O)CCC(=O)Nc1ccccn1)c1ccc2c(c1)OCO2)NCc1ccc(F)cc1	-12.9	-1.4	2.1	/	3.5	/	/	/	/	/	/	/
CC(NC(=O)C(=O)NN=C1CCCC1)c1ccccc1 (configuration not stated)	-3.1	-0.7	-2.7	-7.8	2.1	-16.7	/	/	/	/	/	/
N#Cc1sc2nc(-c3ccccc3)cc(-c3ccco3)c2c1N	21.6*	8.2	13.0	6.6	1.6	39.8*	26.0*	53.2*	/	28.3*	25.4	-1.0
COc1ccccc1NS(=O)(=O)c1cc([N+](=O)[O-])ccc1N/N=C/c1c[nH]c2ccccc12	48.8*	7.1	3.8	98.5*	-1.2	39.4*	26.5*	55.5*	51.7	44.9*	44.0	2.7
COC(=O)[C@@]1(Sc2ccc(C)cc2)CC(=O)N[C@@H]1c1ccc(C(F)(F)F)cc1	/	/	5.9	/	/	/	/	/	/	/	/	/
CCCCC(CC)Cn1c2nc3ccccc3nc2c2c(=N)oc(C)nc21 (configuration not stated)	/	/	/	105.9*	/	47.6*	-5.5	-5.7	103.8*	/	/	/
CCc1ccc(OCC(=O)NC(NC(=S)Nc2ccccc2OC)C(Cl)(Cl)Cl)cc1 (configuration not stated)	-0.6	-0.2	2.7	8.5	0.1	7.3	/	/	/	/	/	/
COc1ccc(NC(=O)CSc2nc3ccc(OC)cc3[nH]2)cc1	2.2	-2.3	5.6	-6.7	0.1	/	/	/	/	/	/	/
Cc1ccc(S(=O)(=O)NC(=O)C2(C)CCN2C(=O)c2ccccc2CCc2ccccc2)cc1 (configuration not stated)	/	/	-7.4	/	/	/	/	/	/	/	/	/
Cc1ccc(C)c(NC(=O)c2ccc(S(=O)(=O)N(C)CC3CCCO3)cc2)c1 (configuration not stated)	-6.6	-4.0	-0.6	/	1.0	/	/	/	/	/	/	/
CS(=O)(=O)c1nc(-c2ccccc2)cc(C(F)(F)F)n1	36.1*	-1.0	59.7*	/	-0.6	30.8*	19.6	-17.4	116.7*	34.8*	16.3	96.5*
COc1ccc(N(CC(=O)N/N=C/c2ccc(-c3ccc([N+](=O)[O-])cc3)o2)S(=O)(=O)c2ccc(C)cc2)cc1Cl	63.8*	-2.0	16.5	23.6	-8.5	70.6*	65.3*	94.8*	/	58.9*	61.4*	5.1
CCN(CC)C(=O)C(c1ccccc1)S(=O)(=O)N1CCOCC1 (configuration not stated)	0.5	/	-8.4	/	/	/	/	/	/	/	/	/
CCCSc1nnc(NC(=O)c2sc3nc(-c4cccs4)ccc3c2N)s1	21.2*	-0.2	-2.5	16.9	3.5	29.7*	6.5	30.8*	/	23.1*	22.4	0.0
Cc1ccc(/C=C2\CCC3=C2OC(N)=C(C#N)C3c2ccc(C)cc2)cc1 (configuration not stated)	11.0	13.2	10.7	97.8*	91.8*	34.1*	28.6*	65.7*	-75.1	/	/	/	CHOP UPR conf=80.8*
O=C(CSc1ccccc1F)NCC(c1ccco1)N1CCCCC1 (configuration not stated)	9.8	/	-2.3	/	/	/	/	/	/	/	/	/
O=S(=O)(c1ccc(S(=O)(=O)N2CCCC2)cc1)N1CCCCC1	/	6.8	/	/	0.9	/	/	/	/	/	/	/
Cn1cccc1/C=C1\CCC/C(=C\c2cccn2C)C1=O	22.8*	6.5	-5.0	-46.3	8.1	34.9*	19.8	44.8*	/	25.8*	23.2	-2.6
Cc1ccc(-n2c(Cl)c(Cl)nc(Cl)c2=O)cc1	48.1*	/	83.8*	109.8*	/	27.1*	19.0	21.9	113.5*	49.2*	40.4	98.8*
O=C1c2cccc3c([N+](=O)[O-])ccc(c23)C(=O)N1c1ccc(Cl)cn1	73.0*	-5.5	85.1*	108.9*	16.1	85.6*	87.3*	110.6*	50.6	68.0*	86.1*	93.9*
CCc1cc2c(=O)c(-c3nc4ccccc4n3C)c(COCC(=O)O)oc2cc1OC(=O)C(C)(C)C	48.9*	-0.4	0.6	-5.9	-2.6	43.5*	-6.5	12.7	/	1.5	-0.1	2.7
CCOC(=O)c1c2ccc(OCC(=O)N/N=C/c3ccc(Cl)cc3)cc2n2ccccc12	/	/	/	104.5*	/	51.6*	54.4*	34.0*	0.1	/	/	/
COC(=O)C[C@H]1C=C[C@@H](NC(=O)c2ccncc2)[C@@H](CO)O1	/	/	-10.1	/	/	/	/	/	/	/	/	/

Assay outcomes deposited in PubChem BioAssay by several laboratories.
